Results published in ChEMBL document CHEMBL1268976, “Stereocontrolled facile synthesis and antimicrobial activity of oximes and oxime ethers of diversely substituted bispidines” (2010).
Converted amounts (≈) assume the structure as drawn.

Assays:
Type in all cases: functional
Candida albicans = assay: Antifungal activity against Candida albicans by broth microdilution method
Summary of the method: (§1)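 Fungal panel of Candida albicans, Candida parapsilosis, Aspergillus niger and Cryptococcus neoformans, tested in vitro by standard NCCLS broth microdilution. The yeast susceptibility reference cited is M27-A.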

Aspergillus niger = assay: Antifungal activity against Aspergillus niger by broth microdilution method; summary of the method: as §1
Pseudomonas aeruginosa = assay: Antibacterial activity against Pseudomonas aeruginosa by broth microdilution method
Summary of the method: (§2)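 In vitro broth microdilution following the NCCLS standard for bacteria (M7-A5). The test panel was Bacillus subtilis, Staphylococcus aureus, Klebsiella pneumoniae and Pseudomonas aeruginosa.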

Cryptococcus neoformans = assay: Antimicrobial activity against Cryptococcus neoformans by broth microdilution method; summary of the method: as §1
Candida parapsilosis = assay: Antifungal activity against Candida parapsilosis by broth microdilution method; settings: Lodderomyces parapsilosis; summary of the method: as §1
Klebsiella pneumoniae = assay: Antibacterial activity against Klebsiella pneumoniae by broth microdilution method; summary of the method: as §2
Staphylococcus aureus = assay: Antibacterial activity against Staphylococcus aureus by broth microdilution method; summary of the method: as §2
Bacillus subtilis = assay: Antibacterial activity against Bacillus subtilis by broth microdilution method; summary of the method: as §2

SMILES	MIC90 (Candida albicans) [µg/mL]	MIC90 (Aspergillus niger) [µg/mL]	MIC90 (Pseudomonas aeruginosa) [µg/mL]	MIC90 (Cryptococcus neoformans) [µg/mL]	MIC90 (Candida parapsilosis) [µg/mL]	MIC90 (Klebsiella pneumoniae) [µg/mL]	MIC90 (Staphylococcus aureus) [µg/mL]	MIC90 (Bacillus subtilis) [µg/mL]
COc1cccc(C2NC(c3cccc(OC)c3)C3C(=NO)C2C(c2cccc(OC)c2)NC3c2cccc(OC)c2)c1 (centres undefined)	> 128	64 (≈ 110 µM)	128 (≈ 221 µM)	> 128	> 128	> 128	> 128	> 128
ON=C1C2C(c3ccccc3Br)NC(c3ccccc3Br)C1C(c1ccccc1Br)NC2c1ccccc1Br (centres undefined)	> 128	> 128	> 128	> 128	> 128	> 128	> 128	> 128
CON=C1C2C(c3cccc(Cl)c3)NC(c3cccc(Cl)c3)C1C(c1cccc(Cl)c1)NC2c1cccc(Cl)c1 (centres undefined)	> 128	64 (≈ 105 µM)	> 128	> 128	> 128	64 (≈ 105 µM)	> 128	> 128
Cc1ccc(C2NC(c3ccc(C)cc3)C3C(=NO)C2C(c2ccc(C)cc2)NC3c2ccc(C)cc2)cc1 (centres undefined)	64 (≈ 124 µM)	> 128	32 (≈ 62.1 µM)	> 128	32 (≈ 62.1 µM)	> 128	> 128	> 128
Cc1ccccc1C1NC(c2ccccc2C)C2C(=NO)C1C(c1ccccc1C)NC2c1ccccc1C (centres undefined)	64 (≈ 124 µM)	64 (≈ 124 µM)	32 (≈ 62.1 µM)	> 128	8 (≈ 15.5 µM)	> 128	128 (≈ 248 µM)	> 128
ON=C1C2C(c3ccccc3Cl)NC(c3ccccc3Cl)C1C(c1ccccc1Cl)NC2c1ccccc1Cl (centres undefined)	16 (≈ 26.8 µM)	8 (≈ 13.4 µM)	16 (≈ 26.8 µM)	16 (≈ 26.8 µM)	> 128	32 (≈ 53.6 µM)	64 (≈ 107 µM)	> 128
CC(C)c1ccc(C2NC(c3ccc(C(C)C)cc3)C3C(=NO)C2C(c2ccc(C(C)C)cc2)NC3c2ccc(C(C)C)cc2)cc1 (centres undefined)	> 128	> 128	16 (≈ 25.5 µM)	> 128	32 (≈ 51 µM)	128 (≈ 204 µM)	128 (≈ 204 µM)	> 128
CON=C1C2C(c3ccc(OCc4ccccc4)cc3)NC(c3ccc(OCc4ccccc4)cc3)C1C(c1ccc(OCc3ccccc3)cc1)NC2c1ccc(OCc2ccccc2)cc1 (centres undefined)	> 128	64 (≈ 71.3 µM)	> 128	> 128	> 128	64 (≈ 71.3 µM)	> 128	> 128
CON=C1C2C(c3ccccc3F)NC(c3ccccc3F)C1C(c1ccccc1F)NC2c1ccccc1F (centres undefined)	8 (≈ 14.7 µM)	4 (≈ 7.33 µM)	4 (≈ 7.33 µM)	> 128	64 (≈ 117 µM)	16 (≈ 29.3 µM)	64 (≈ 117 µM)	32 (≈ 58.7 µM)
CCCCOc1ccc(C2NC(c3ccc(OCCCC)cc3)C3C(=NO)C2C(c2ccc(OCCCC)cc2)NC3c2ccc(OCCCC)cc2)cc1 (centres undefined)	> 128	32 (≈ 42.8 µM)	64 (≈ 85.6 µM)	32 (≈ 42.8 µM)	> 128	64 (≈ 85.6 µM)	> 128	> 128
ON=C1C2C(c3cccc(Cl)c3)NC(c3cccc(Cl)c3)C1C(c1cccc(Cl)c1)NC2c1cccc(Cl)c1 (centres undefined)	> 128	64 (≈ 107 µM)	64 (≈ 107 µM)	> 128	> 128	> 128	> 128	> 128
CON=C1C2C(c3ccccc3Br)NC(c3ccccc3Br)C1C(c1ccccc1Br)NC2c1ccccc1Br (centres undefined)	> 128	> 128	> 128	> 128	64 (≈ 81.1 µM)	> 128	> 128	> 128
C=CCOc1ccc(C2NC(c3ccc(OCC=C)cc3)C3C(=NO)C2C(c2ccc(OCC=C)cc2)NC3c2ccc(OCC=C)cc2)cc1 (centres undefined)	> 128	64 (≈ 93.6 µM)	> 128	> 128	64 (≈ 93.6 µM)	64 (≈ 93.6 µM)	> 128	128 (≈ 187 µM)
CON=C1C2C(c3ccccc3Cl)NC(c3ccccc3Cl)C1C(c1ccccc1Cl)NC2c1ccccc1Cl (centres undefined)	16 (≈ 26.2 µM)	2 (≈ 3.27 µM)	16 (≈ 26.2 µM)	16 (≈ 26.2 µM)	> 128	4 (≈ 6.54 µM)	16 (≈ 26.2 µM)	> 128
CCCCOc1ccc(C2NC(c3ccc(OCCCC)cc3)C3C(=NOC)C2C(c2ccc(OCCCC)cc2)NC3c2ccc(OCCCC)cc2)cc1 (centres undefined)	> 128	32 (≈ 42 µM)	64 (≈ 84 µM)	32 (≈ 42 µM)	> 128	64 (≈ 84 µM)	> 128	> 128
CON=C1C2C(c3cccc(Br)c3)NC(c3cccc(Br)c3)C1C(c1cccc(Br)c1)NC2c1cccc(Br)c1 (centres undefined)	> 128	> 128	> 128	> 128	> 128	> 128	> 128	> 128
CON=C1C2C(c3ccc(OC)cc3)NC(c3ccc(OC)cc3)C1C(c1ccc(OC)cc1)NC2c1ccc(OC)cc1 (centres undefined)	> 128	16 (≈ 26.9 µM)	16 (≈ 26.9 µM)	16 (≈ 26.9 µM)	128 (≈ 216 µM)	> 128	32 (≈ 53.9 µM)	64 (≈ 108 µM)
C=CCOc1ccc(C2NC(c3ccc(OCC=C)cc3)C3C(=NOC)C2C(c2ccc(OCC=C)cc2)NC3c2ccc(OCC=C)cc2)cc1 (centres undefined)	> 128	64 (≈ 91.7 µM)	64 (≈ 91.7 µM)	> 128	32 (≈ 45.9 µM)	16 (≈ 22.9 µM)	> 128	64 (≈ 91.7 µM)
ON=C1C2C(c3cccc(F)c3)NC(c3cccc(F)c3)C1C(c1cccc(F)c1)NC2c1cccc(F)c1 (centres undefined)	32 (≈ 60.2 µM)	64 (≈ 120 µM)	64 (≈ 120 µM)	> 128	> 128	64 (≈ 120 µM)	> 128	128 (≈ 241 µM)
ON=C1C2C(c3cccc(Br)c3)NC(c3cccc(Br)c3)C1C(c1cccc(Br)c1)NC2c1cccc(Br)c1 (centres undefined)	> 128	> 128	> 128	> 128	> 128	> 128	> 128	> 128
CON=C1C2C(c3cccc(Oc4ccccc4)c3)NC(c3cccc(Oc4ccccc4)c3)C1C(c1cccc(Oc3ccccc3)c1)NC2c1cccc(Oc2ccccc2)c1 (centres undefined)	64 (≈ 76 µM)	128 (≈ 152 µM)	> 128	> 128	128 (≈ 152 µM)	> 128	> 128	> 128
CON=C1C2C(c3ccc(C(C)C)cc3)NC(c3ccc(C(C)C)cc3)C1C(c1ccc(C(C)C)cc1)NC2c1ccc(C(C)C)cc1 (centres undefined)	128 (≈ 199 µM)	128 (≈ 199 µM)	16 (≈ 24.9 µM)	> 128	8 (≈ 12.5 µM)	128 (≈ 199 µM)	128 (≈ 199 µM)	> 128
ON=C1C2C(c3cccc(Oc4ccccc4)c3)NC(c3cccc(Oc4ccccc4)c3)C1C(c1cccc(Oc3ccccc3)c1)NC2c1cccc(Oc2ccccc2)c1 (centres undefined)	128 (≈ 155 µM)	> 128	> 128	> 128	128 (≈ 155 µM)	> 128	> 128	> 128
